Rows were chosen to be rich in hits. Some 3.2% of all compounds tested hit in one or more screens of this group.
DENV2 CPE = protects cells from dengue virus 2 cytopathic effect; DENV2-infected cells, cytopathic effect rescue, plate reader; CPE inhibition, % at 9.99 µM; hit rate 1.7% among 350,000; in the data active = CPE inhibition above about 20%, passing the limit was not always enough; tested in BHK-21 cells
AF4-AF9 inh = MLL-AF4/AF9 protein interaction inhibition; AlphaScreen, biotin-AF4 peptide binding to FLAG-AF9; inhibition, % at 10 µM; P42568; AID 651704; hit rate 0.47% among 350,000;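 active = every replicate reaching a set inhibition limit, whatever the replicate mean, cut at about 25% in these data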
Target sequence (P42568 whole entry, looked up): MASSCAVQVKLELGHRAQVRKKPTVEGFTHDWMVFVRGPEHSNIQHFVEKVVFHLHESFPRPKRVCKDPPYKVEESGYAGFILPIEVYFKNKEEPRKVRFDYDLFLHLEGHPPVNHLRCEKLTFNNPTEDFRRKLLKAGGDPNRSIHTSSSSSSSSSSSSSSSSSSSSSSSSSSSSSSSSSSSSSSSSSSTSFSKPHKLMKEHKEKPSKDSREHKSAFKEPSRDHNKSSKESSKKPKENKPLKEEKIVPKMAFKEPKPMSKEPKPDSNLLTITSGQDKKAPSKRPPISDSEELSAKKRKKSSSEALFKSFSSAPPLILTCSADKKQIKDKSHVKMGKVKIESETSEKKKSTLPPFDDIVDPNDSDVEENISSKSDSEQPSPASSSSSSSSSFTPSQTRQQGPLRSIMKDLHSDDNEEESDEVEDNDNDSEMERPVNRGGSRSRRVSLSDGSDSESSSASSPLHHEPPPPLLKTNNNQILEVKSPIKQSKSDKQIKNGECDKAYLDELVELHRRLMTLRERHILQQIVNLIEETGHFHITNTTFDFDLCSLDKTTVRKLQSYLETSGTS
rRNA inh HTS = inhibits bacterial ribosomal RNA function over humanized ribosomes; E. coli WT GFP vs humanized-ribosome RFP mutants, fluorescence, 24 h; stronger effect = lower value; DMSO median 0, no signal -100; GFP signal change (wild-type ribosome), % (test concentration not listed); hit rate 1.6% among 350,000;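 active = significant combined selectivity score with lowered wild-type GFP, culture density cut under 30%, mutant RFP and density less affected; inactive = any of these conditions unmet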
S100A4 MyoIIA = blocks human S100A4 binding to myosin IIA peptide. P26447. S100A4/TAMRA-MyoIIA peptide fluorescence polarization. inhibition, % at 10.7 µM. hit rate 0.14% among 360,000;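 active = mean inhibition of at least 70% across replicates, with every replicate also reaching that level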
Target sequence (P26447 whole entry, looked up): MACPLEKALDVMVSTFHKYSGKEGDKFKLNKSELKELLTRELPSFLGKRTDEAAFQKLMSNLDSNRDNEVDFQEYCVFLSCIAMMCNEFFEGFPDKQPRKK
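System – human S100A4 monomer protein, biochemical binding assay · Buffer or medium – Calcium-containing HEPES buffer, pH 7.2 · Timing – 5 min between mix addition and reading · Also added – TAMRA-labelled myosin IIA heavy-chain peptide probe, 5 nM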
PfHsp90 yeast 2 = reduces growth (ATP signal) of yeast expressing P. falciparum Hsp90; S. cerevisiae expressing PfHsp90, BacTiter-Glo ATP, 48 h; yeast lacking PDR1 and PDR3 efflux regulators; inhibition, % at 9.4 µM; hit rate 0.32% among 310,000; AID 504621;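 active = every replicate shows inhibition above about 80%, whatever the replicate mean, limit read from the data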
Cneo AK release = causes C. neoformans cell lysis | adenylate kinase release luminescence, 4 h; normalised: neutral wells 0, clomiphene wells 100 | hit rate 0.2% among 360,000 | lysis activity, % at 15 µM;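 active = mean lysis activity across replicates of at least 80%, whatever share of replicates individually reach that level; inactive = mean lysis activity below 80%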
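Signal: Adenylate kinase release luminescence | Assay system: Log-phase Cryptococcus neoformans yeast cells | Input: Cells at 5 × 10^6 per mL | Buffer or medium: Fresh YPD growth medium | Compound: Single dose | Schedule: Static 4 h at 37 °C with compound, 1 h detection | Controls: Clomiphene | Read-out: Luminescence rise reflecting yeast cell lysis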
Of the large screens only hits and unclear results are named; the others gave an inactive call; ! = not confirmed by another sample.

CNC[C@@H]1Oc2cc(C#CCOC)ccc2S(=O)(=O)N([C@H](C)CO)C[C@H]1C	none (no result: DENV2 CPE, AF4-AF9 inh, S100A4 MyoIIA, PfHsp90 yeast 2, Cneo AK release)
CN(C)C(=O)C[C@@H]1C=C[C@@H](NC(=O)C2CCC2)[C@H](CO)O1	none (no result: PfHsp90 yeast 2)
CC(CCC(C)C(C)(C)C)[C@@H]1CC[C@H]2C3C[C@H](OS(O)(=S)=S)[C@H]4C[C@H](OS(O)(=S)=S)[C@@H](OS(O)(=S)=S)C[C@]4(C)[C@H]3CC[C@]12C (some centres not stated) (tested in a mixture with another compound)	PfHsp90 yeast 2 109 (no result: DENV2 CPE, AF4-AF9 inh, rRNA inh HTS, S100A4 MyoIIA)
Cn1nc(C(F)(F)F)c(-c2ccc(F)cc2)c1NC(=O)Nc1ccc(F)cc1	rRNA inh HTS -30
Cc1nc(N(C)C)c2sc(=S)n(C)c2n1	DENV2 CPE 38
CCCC(=O)c1c(C)c2ccccc2n1C	none (no result: DENV2 CPE, AF4-AF9 inh, rRNA inh HTS, S100A4 MyoIIA, PfHsp90 yeast 2)
C[C@H](CO)N1C[C@H](C)[C@@H](CN(C)Cc2ccc3c(c2)OCO3)OCCCC[C@H](C)Oc2ccc(N(C)C)cc2C1=O	DENV2 CPE 124 (no result: AF4-AF9 inh, S100A4 MyoIIA, PfHsp90 yeast 2, Cneo AK release)
Cc1noc(C)c1NC(=O)Nc1ccc2c(c1)C(=O)N([C@@H](C)CO)C[C@@H](C)[C@@H](CN(C)C(=O)Nc1ccccc1)O2	none (no result: DENV2 CPE, AF4-AF9 inh, S100A4 MyoIIA, PfHsp90 yeast 2, Cneo AK release)
CC1(C(=O)NCc2ccco2)Cc2c(-c3ccc(C(N)=O)cc3)ccnc2O1 (configuration not stated)	DENV2 CPE 40 (no result: PfHsp90 yeast 2)
C[C@@H]1CN([C@@H](C)CO)S(=O)(=O)c2ccc(C#CC3CC3)cc2O[C@H]1CN(C)CC1CCOCC1	Cneo AK release 87 (no result: PfHsp90 yeast 2)
CC=Cc1ccc2n(c1=O)C[C@@H]1[C@@H](CO)[C@H](C(=O)NCC)N(Cc3cocn3)[C@H]21 (mixture of isomers)	none (no result: PfHsp90 yeast 2)
CCCC(NC(=O)Cc1c(C)c2cc3c(C)c(C)oc3c(C)c2oc1=O)C(=O)N[C@@H](Cc1ccccc1)C(=O)O (some centres not stated)	DENV2 CPE 49 (no result: rRNA inh HTS)
O=S(=O)(NCc1c(Cl)cccc1Oc1ccccc1)c1ccccc1	DENV2 CPE 32 (no result: AF4-AF9 inh)
COC(=O)C[C@@H]1CC[C@H]2[C@@H](COc3ccc(NC(=O)Nc4cc(C)cc(C)c4)cc3C(=O)N2C)O1	none (no result: PfHsp90 yeast 2)
CNC[C@@H]1Oc2c(NC(=O)Nc3ccc(C(F)(F)F)cc3)cccc2C(=O)N([C@H](C)CO)C[C@H]1C	none (no result: PfHsp90 yeast 2)
C[C@H]1CCCCO[C@H](CN(C)Cc2ccc(C(=O)O)cc2)[C@@H](C)CN([C@@H](C)CO)C(=O)c2cc(NC(=O)c3ccncc3)ccc2O1	none (no result: PfHsp90 yeast 2)
O=S(=O)(NC[C@@H]1[C@@H](c2ccccc2)[C@H](CO)N1CC1CC1)c1ccccc1	Cneo AK release 107 (no result: PfHsp90 yeast 2)
C[C@H](CO)N1C[C@H](C)[C@@H](CN(C)S(=O)(=O)c2cccs2)Oc2c(NC(=O)Cn3cnnn3)cccc2C1=O	none (no result: DENV2 CPE, AF4-AF9 inh, S100A4 MyoIIA, PfHsp90 yeast 2, Cneo AK release)
COc1ccc(C(=O)Nc2ccc3ccccc3c2)c(OC)c1	rRNA inh HTS -28
CCOC(=O)c1[nH]c2ccc(OC)cc2c1NC(=O)c1ccc2c(c1)OCO2	none (no result: DENV2 CPE, AF4-AF9 inh, rRNA inh HTS, S100A4 MyoIIA)
CN(C)C(CNC(=O)c1c(F)cccc1Cl)c1ccco1 (configuration not stated)	DENV2 CPE 21
Cc1ccc(S(=O)(=O)NCC[C@@H]2CC[C@@H](NS(=O)(=O)c3ccccc3Cl)[C@@H](CO)O2)cc1	none (no result: PfHsp90 yeast 2)
CCOc1cc(C)ccc1OCc1nnc(SCC(=O)c2cccc([N+](=O)[O-])c2)n1CC	none (no result: DENV2 CPE, AF4-AF9 inh, rRNA inh HTS, S100A4 MyoIIA, Cneo AK release)
CCN1CCN(c2ncnc3c2cnn3-c2ccc(Cl)cc2)CC1	DENV2 CPE 50
COc1cccc(-c2ccc3n(c2=O)C[C@H]2[C@H](CO)[C@@H](C(=O)N4CCOCC4)N[C@@H]32)c1	DENV2 CPE inconclusive, S100A4 MyoIIA 85 (no result: PfHsp90 yeast 2)
CCC(=O)N1[C@H](CNC(C)=O)[C@@H](c2ccc(-c3cccc(F)c3)cc2)[C@@H]1CO	none (no result: PfHsp90 yeast 2)
COc1cccc(/C=C2\Oc3cc(OCC(=O)N4CCCCC4)ccc3C2=O)c1OC	none
CO[C@@H]1CN(C)C(=O)c2cc(NC(C)=O)ccc2OC[C@H](C)N(CCC(F)(F)F)C[C@H]1C	none (no result: PfHsp90 yeast 2)
CNC(=O)C[C@H]1CC[C@H]2[C@@H](COc3ccc(NC(=O)Nc4cccc(Cl)c4)cc3C(=O)N2C)O1	none (no result: PfHsp90 yeast 2)
C[C@@H]1CN([C@H](C)CO)C(=O)c2cc(/C=C/c3ccccc3)cnc2O[C@@H]1CN(C)C(=O)Nc1ccc(C(F)(F)F)cc1	none (no result: PfHsp90 yeast 2)
COc1ccc(NC(=O)Nc2ccc3c(c2)C(=O)N([C@@H](C)CO)C[C@H](C)[C@H](CN(C)C(=O)Cc2ccccc2)OCCCC[C@@H](C)O3)cc1	none (no result: PfHsp90 yeast 2)
COc1ccc(CNc2ccc([N+](=O)[O-])cc2C)cc1	rRNA inh HTS -24 (no result: Cneo AK release)
Cc1noc(C)c1NC(=O)Nc1ccc2c(c1)C(=O)N([C@H](C)CO)C[C@H](C)[C@@H](CN(C)Cc1ccc(Cl)c(Cl)c1)OCCCC[C@@H](C)O2	none (no result: PfHsp90 yeast 2)
O=C(N/N=C/c1cccc(Oc2ccccc2)c1)c1ccncc1	DENV2 CPE inconclusive, rRNA inh HTS -21 (no result: Cneo AK release)
O=S(=O)(N[C@H]1CC[C@H](CCn2cc(-c3ccc(F)cc3)nn2)O[C@H]1CO)c1ccccc1F	none (no result: PfHsp90 yeast 2)
CCCNC(=O)C[C@@H]1C[C@H]2c3cc(NC(=O)Nc4ccc(F)cc4)ccc3O[C@H]2[C@@H](CO)O1	none (no result: PfHsp90 yeast 2)
O=C(N/N=C\c1cccc([N+](=O)[O-])c1O)C1COc2ccccc2O1 (configuration not stated)	none (no result: DENV2 CPE, AF4-AF9 inh, rRNA inh HTS, S100A4 MyoIIA)
C[C@@H]1CCCCO[C@H](CN(C)Cc2ccc(Cl)c(Cl)c2)[C@H](C)CN([C@@H](C)CO)C(=O)c2cc(NS(=O)(=O)c3ccccc3)ccc2O1	DENV2 CPE 32 (no result: PfHsp90 yeast 2)
COc1ccc(NC(C)C(=O)Nc2cc(C(F)(F)F)ccc2N2CCOCC2)c(OC)c1 (configuration not stated)	AF4-AF9 inh 26
Cc1ccc(-c2cnc3c(c2)C(=O)N([C@@H](C)CO)C[C@H](C)[C@@H](CN(C)C(=O)c2ccc(F)cc2)O3)cc1	none (no result: PfHsp90 yeast 2)
c1ccc(SCc2nc3ccccc3s2)nc1	rRNA inh HTS -23
C[C@H]1CN([C@@H](C)CO)C(=O)Cc2cc(NC(=O)C3CC3)ccc2O[C@H]1CN(C)Cc1ccc(-c2ccccc2)cc1	Cneo AK release 112 (no result: PfHsp90 yeast 2)
Cc1ccc(C2C(C(=O)c3cccs3)=C(O)C(=O)N2c2cccc(C)n2)cc1 (configuration not stated)	rRNA inh HTS -15 (no result: Cneo AK release)
Nc1nc2ccccc2n1Cc1ccc(Cl)c(Cl)c1	DENV2 CPE 33.4
CCCc1nc2c(C)cc(Br)cn2c1Cc1ccc(OC)cc1C	DENV2 CPE 20.6 (no result: rRNA inh HTS, PfHsp90 yeast 2)
COc1ccccc1CNC(=O)C(=O)Nc1ccc(C(=O)N2CCC(C)CC2)cc1	DENV2 CPE 65, AF4-AF9 inh inconclusive
COc1ccc(S(=O)(=O)Nc2c(C)nn(C)c2C)cc1Br	DENV2 CPE 31
